Screens from PubChem.
TDP2 absorb = TDP2 (human) inhibition, absorbance primary screen | recombinant TDP2, T5PNP hydrolysis, p-nitrophenol absorbance 415 nm | AID 720702 | O95551 | hit rate 0.34% among 370,000 | inhibition, % at 12.8 µM;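 active = inhibition above the mean of all tested compounds plus 3 SD, set per campaign, cut at about 25% in these data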;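 note: 0% = DMSO with enzyme and 100% = buffer with substrate but no TDP2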
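Test system: human TDP2 enzyme; Input: 120 nM TDP2 per well; Buffer or medium: Mg2+-containing Tris-HCl buffer, pH 7.5; Reagent: 5 mM T5PNP; Dosing: 12.8 µM single point, 1% DMSO; Incubation: reaction 2 h, 37 °C; Detection: p-Nitrophenol epi absorbance; Read-out: % inhibition relative to enzyme-containing and enzyme-free wells; Replicates: single well per compound.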
ASAP1 inh = ASAP1 ArfGAP inhibition; Q9ULH1; AID 624377; inhibition, % at 16.5 µM; hit rate 0.19% among 360,000; ASAP1-stimulated ARF1 GTP hydrolysis, GDP FP detection; in the data active = inhibition above about 25%;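 note: 0% = vehicle with enzyme and substrate and 100% = no enzyme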
ARFGAP1 inh = inhibitors of rat ARFGAP1; inhibition, % at 16.5 µM; Arfgap1-stimulated ARF1 GTP hydrolysis, GDP FP detection; hit rate 0.26% among 360,000;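 active = inhibition above a per-plate limit, mean inhibition of low control wells plus 3 SD, cut at about 25% in these data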;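 note: 0% = DMSO wells with enzyme and 100% = wells lacking Arfgap1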
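Repeats: one replicate per compound; assay system: rat Arfgap1 catalytic domain, aa 1-136; times: enzyme reaction 120 min at 25 °C after 20 min preincubation; detection: FP of antibody-bound GDP Alexa 633 tracer, ex 620/em 688 nm; benchmarks: high control wells lacking Arfgap1, low control full reaction with DMSO; reagent: human ARF1(Δ1-17)-GTP substrate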
UHRF1 binding = UHRF1 methyl-DNA binding inhibition; inhibition, % at 4.4 µM; Q96T88; hit rate 0.75% among 370,000; UHRF1 binding to methylated oligo, TR-FRET; in the data active = inhibition above about 21%;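 note: UHRF1 SRA domain binding a hemimethylated CpG hairpin DNA probe; 0% = median of test compound wells and 100% = reference inhibitor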
Target sequence (Q96T88 whole entry, looked up, the tested form may be a part): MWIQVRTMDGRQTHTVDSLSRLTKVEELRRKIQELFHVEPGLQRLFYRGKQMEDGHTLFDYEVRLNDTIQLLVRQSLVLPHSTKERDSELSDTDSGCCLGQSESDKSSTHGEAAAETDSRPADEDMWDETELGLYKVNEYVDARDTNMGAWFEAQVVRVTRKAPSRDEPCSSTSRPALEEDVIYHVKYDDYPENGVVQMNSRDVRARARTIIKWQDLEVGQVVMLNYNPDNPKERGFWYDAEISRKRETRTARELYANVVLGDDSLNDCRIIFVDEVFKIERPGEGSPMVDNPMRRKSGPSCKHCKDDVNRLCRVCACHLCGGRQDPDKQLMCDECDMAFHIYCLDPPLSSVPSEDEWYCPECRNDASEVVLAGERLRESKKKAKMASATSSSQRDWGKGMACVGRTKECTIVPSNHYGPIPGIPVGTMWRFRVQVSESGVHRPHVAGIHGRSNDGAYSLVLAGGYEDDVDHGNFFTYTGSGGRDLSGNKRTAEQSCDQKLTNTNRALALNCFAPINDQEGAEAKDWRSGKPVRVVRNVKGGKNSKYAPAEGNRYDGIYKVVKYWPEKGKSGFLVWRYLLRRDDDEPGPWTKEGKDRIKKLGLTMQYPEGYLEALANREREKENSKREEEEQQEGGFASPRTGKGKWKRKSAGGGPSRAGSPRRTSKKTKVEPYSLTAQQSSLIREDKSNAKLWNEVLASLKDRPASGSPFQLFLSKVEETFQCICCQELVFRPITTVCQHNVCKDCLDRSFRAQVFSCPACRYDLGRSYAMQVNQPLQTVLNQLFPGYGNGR
MBD2 inh = inhibitors of human MBD2 binding to methylated oligonucleotide; TR-FRET; Q9UBB5; hit rate 0.31% among 370,000; inhibition, % at 4.4 µM; in the data active = inhibition above about 13%
LEDGF integ inh = blocks HIV-1 LEDGF/p75-dependent DNA integration. TR-FRET IN-LEDGF/p75 DNA integration, Eu/Cy5. inhibition, % at 3.7 µM. hit rate 0.64% among 370,000. AID 743269;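 active = inhibition above the screen-wide mean plus 3 SD, cut at about 13% in these data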;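 note: signal is the Cy5 over europium emission ratio at 671 and 618 nm; 0% = plate median of compound wells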
IN multimer act = activates HIV-1 integrase multimerization in LEDGF counter-screen | shares compounds with LEDGF integ inh | TR-FRET HIV-1 integrase multimerization, biochemical | activation, % at 7.7 µM | hit rate 17% among 2,000 | AID 1053131; in the data active = activation above about 8.9%
TR-FRET interf = optically interferes with TR-FRET readout in LEDGF counter-screen. shares compounds with LEDGF integ inh. TR-FRET optical interference counterscreen, HIV-1 IN multimerization. inhibition, % at 7.7 µM. 2,000 tested, under 10 active;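 active = inhibition above the mean over all tested compounds plus 3 SD, which no compound reached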;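 note: 0% = integrase with antibodies and DMSO and 100% = antibodies without integrase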
IN-LEDGF confirm = confirmation of HIV-1 LEDGF/p75-dependent integration inhibitors. shares compounds with LEDGF integ inh. TR-FRET LEDGF/p75-dependent HIV-1 integration, biochemical. hit rate 36% among 2,000. inhibition, % at 3.7 µM; in the data active = inhibition above about 14%
Numbers without * were called inactive; / = no result shown. Sampled rows, rich in hits. Any-hit rate of the full collection: about 2%.

SMILES	TDP2 absorb	ASAP1 inh	ARFGAP1 inh	UHRF1 binding	MBD2 inh	LEDGF integ inh	IN multimer act	TR-FRET interf	IN-LEDGF confirm
CN=c1scc(C)n1/N=C/c1ccc(O)c(O)c1O	6	8	-6	5	4	57*	33*	-168	40*
COc1cc(NC(=S)NCc2cccnc2)c(OC)cc1Cl	5	13	-5	-2	-1	80*	1	-4	2
CCOC(=O)NNC1CC(=O)N(c2ccccc2)C1=O (centres undefined)	4	2	-1	0	3	18*	1	-5	2
COC(=O)[C@H](C(C)C)N(CCCc1cn(Cc2ccc(C)cc2)nn1)S(=O)(=O)c1ccccc1Br	-3	/	/	5	1	-3	/	/	/
CCN(CC)CCOC(=O)c1ccc(N/C=C(/C#N)c2nc(-c3cccc(OC)c3)cs2)cc1	0	0	-1	0	6	-1	/	/	/
CSc1ccc(CN(C)CC(=O)Nc2ccccc2C(=O)NC2CC2)cc1	4	-8	-4	-2	-2	-3	/	/	/
O=C1CN(C(=O)COc2ccc(F)cc2Cl)c2ccccc2N1	9	-6	10	0	-3	23*	1	-4	-5
CCCC[C@H]1C2CC(OC(=O)Nc3ccccc3OC)C(C2)[C@H]2CCCCN21 (some centres undefined)	2	/	/	-1	-4	1	/	/	/
N#Cc1ccc(/C=C2\CC3(OC(=O)c4ccco4)CCCN2C3)cc1 (centres undefined)	-2	/	/	-1	1	-2	/	/	/
CC1(C)CC(=O)C2=C(C1)OC(N)=C(C#N)C2c1cccs1 (centres undefined)	4	6	4	2	-1	0	/	/	/
Cc1cccc(N=C2NC(=O)/C(=C/C=C/c3ccco3)S2)c1	-16	3	-6	12	2	26*	5	-27	55*
COc1ccc(CCNC(=O)c2ccc3c(c2)ncn3C2CCCCC2)cc1	-1	/	/	-5	3	2	/	/	/
O=C(N1CCCCCC1)N1CCN(C(=O)N2CCOCC2)CC1	6	-3	0	5	5	31*	0	1	0
COC(=O)[C@@]12C[C@@H](CC(=O)NCC34CC5CC(CC(C5)C3)C4)C(=O)N(Cc3ccco3)C1=CCC(C)(C)C2	-4	1	3	2	-2	2	/	/	/
Cc1nc2cc(-c3ccsc3-n3c(C)ccc3C)[nH]n2c(=O)c1Cl	3	19	-7	32*	8	48*	8	-41	33*
CCC(CO)Nc1cccc2c1S(=O)(=O)N(Cc1cn(Cc3cccc(F)c3)nn1)Cc1ccccc1O2 (centres undefined)	-3	/	/	5	-2	1	/	/	/
O=C(O)c1cc(O)c2c(c1)C(=O)c1cc(O)cc(O)c1C2=O	7	-1	-3	26*	-3	20*	44*	-157	25*
Fc1ccc(N2CCN(C3=Nc4ccccc4Sc4ccccc43)CC2)cc1	-6	/	/	2	-4	-2	/	/	/
Cc1cc(Nc2nc3ccccc3nc2Cl)n(-c2ccc([N+](=O)[O-])cc2)n1	-10	-4	5	-3	2	82*	0	-2	-1
c1ccc(-c2nn(Cc3ncco3)c3ccccc23)cc1	4	/	/	2	3	3	/	/	/
O=C(C1CCCN1S(=O)(=O)c1ccc([N+](=O)[O-])cc1)N1CCc2ccccc2C1 (centres undefined)	-5	/	/	4	2	2	/	/	/
O=C1C[C@@H](O)[C@H](O)c2cccc(O)c21	2	/	/	-7	-6	18*	-1	5	9
Cc1onc(-c2c(Cl)cccc2Cl)c1-c1nc2cc(Cl)ccc2c(=O)o1	8	-6	4	0	8	81*	-2	8	-2
CCCCC(=O)OCC(=O)C1(O)Cc2c(O)c3c(c(O)c2C(OC2CC(NC(=O)C(F)(F)F)C(O)C(C)O2)C1)C(=O)c1c(OC)cccc1C3=O (centres undefined)	-9	2	-1	6	8	4	/	/	/
Oc1ccc(CNc2ccc(C(F)(F)F)cc2F)c2cccnc12	5	/	/	-7	1	1	/	/	/
SMILES	TDP2 absorb	ASAP1 inh	ARFGAP1 inh	UHRF1 binding	MBD2 inh	LEDGF integ inh	IN multimer act	TR-FRET interf	IN-LEDGF confirm
COC(=O)c1cc(-c2ccc(OC)c(OC)c2)c(=O)n2c1CCC2	8	/	/	0	4	-1	/	/	/
CCc1ccc2nc(/N=C(\N)NC(=O)c3ccccc3)nc(C)c2c1	7	1	2	1	0	4	/	/	/
Oc1cccc(Nc2ccccc2)c1	3	2	8	-1	0	16*	26*	-83	1
Cc1c2ccccc2nc2c(F)c(NC(C)C)c(F)c(F)c12	2	-11	-6	-6	-6	13*	1	-5	4
O=C(C1=C(O)C(=O)N(c2nc3ccc(Cl)cc3s2)C1c1ccco1)c1ccco1 (centres undefined)	2	-13	-9	24*	10	20*	7	-36	21*
CC(=O)Nc1ccc(NC(=O)C2CC(=O)N=C(N)S2)cc1 (centres undefined)	5	-10	-7	-3	-2	1	/	/	/
Cc1ccc(C)c(OCCC(=O)OCC(=O)c2c(N)n(C)c(=O)n(C)c2=O)c1	-3	-7	11	2	-1	24*	-1	4	-2
Nn1c(SCC(=O)N2CCOCC2)nnc1-c1n[nH]c2c1CCC2	1	/	/	-2	-4	1	/	/	/
COc1ccc2[nH]c3c(c2c1)CCN1C(=O)C(CC(=O)NCc2ccc(OC)c(OC)c2)C[C@H](C(=O)N2CCOCC2)[C@@]31C (some centres undefined)	-6	-6	-1	0	-2	6	/	/	/
COc1ccc(Cl)cc1NC(=O)Cn1c(=O)oc2ccccc21	-3	2	21	0	-5	-1	/	/	/
CN(C)Cc1cc(O)c(CN(C)C)cc1O	14	5	0	15	-1	24*	5	-17	30*
CC1Cn2c(CCc3ccccc3)nnc2S1 (centres undefined)	4	-10	-2	1	3	23*	0	-1	-6
O=C(NCc1ccccc1)OC1CCC12CCC(c1ccccc1)CC2 (centres undefined)	-10	/	/	0	-1	7	/	/	/
COc1ccc(S(=O)(=O)N(CC(=O)Nc2ccc(S(=O)(=O)N3CCOCC3)cc2)c2ccccc2)cc1	2	6	8	-2	3	20*	1	-2	1
CC1(C)OC(C)(C)/C(=C/Nc2ccc(O)cc2)C1=O	11	0	-7	6	4	21*	45*	-158	31*
